High-throughput results deposited in PubChem by several laboratories.
OX1R antag-1 – human HCRTR1 antagonism; AID 434989; inhibition, % at 5 µM; 330,000 compounds, 0.43% hits; CHO/OX1R cells, Fluo-8 calcium fluorescence, orexin A; O43613;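 active = inhibition above its plate's threshold, mean inhibition of all tested compounds on the plate plus 3 SD, cut at about 37% in these data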
Target sequence (O43613 whole entry, looked up): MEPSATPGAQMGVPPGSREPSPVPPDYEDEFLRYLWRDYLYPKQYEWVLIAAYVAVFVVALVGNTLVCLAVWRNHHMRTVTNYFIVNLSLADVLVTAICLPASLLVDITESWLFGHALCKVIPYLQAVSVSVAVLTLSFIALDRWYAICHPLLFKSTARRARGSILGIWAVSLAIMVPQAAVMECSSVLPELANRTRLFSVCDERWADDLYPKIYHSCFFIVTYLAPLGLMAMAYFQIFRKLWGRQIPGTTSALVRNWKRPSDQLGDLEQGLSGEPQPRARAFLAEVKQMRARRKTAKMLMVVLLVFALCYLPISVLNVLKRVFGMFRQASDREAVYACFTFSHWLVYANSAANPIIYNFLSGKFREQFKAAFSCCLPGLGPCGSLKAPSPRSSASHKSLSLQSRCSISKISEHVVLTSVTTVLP
CHO parental Ca – signal in parental CHO cells, OX1R antagonist counter-screen | AID 463079 | parental CHO-K1, ATP-induced calcium, Fluo-8 fluorescence | 330,000 compounds, 0.63% hits | inhibition, % at 5.6 µM;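 active = inhibition above that plate's mean sample inhibition plus 3 SD, cut at about 26% in these data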
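Test system: parental CHO cells; detection: calcium-sensitive Fluo-8 fluorescence; evaluation: percent inhibition of calcium signal; also added: ATP as calcium-mobilizing challenge; repeats: one well per compound; control set: ATP-challenged DMSO wells low, unchallenged DMSO wells high; compound: single nominal dose of 5.6 µM per compound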
OX1R antag-2 – antagonists of human orexin 1 receptor (OX1R) | O43613 | OX1R-expressing cells, FRET antagonist read-out | inhibition, % at 6.6 µM | 330,000 compounds, 1.8% hits; in the data active = inhibition mostly above about 38%, no sharp cut-off; inactive = mostly below about 40%
MPTP inh – inhibitors of mitochondrial permeability transition pore; isolated mouse mitochondria, Ca2+ swelling absorbance, 30 min; inhibition, % at 10 µM; 360,000 compounds, 1.4% hits; AID 602449;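 active = inhibition of 50% or more, scaled per plate between neutral and stimulator controls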
GPR7 antag – blocks human GPR7 receptor signaling; inhibition, % at 4.4 µM; AID 1861; 290,000 compounds, 1.1% hits; GPR7-expressing cells, fluorescence antagonist assay; in the data active = inhibition above about 16%, passing the limit was not always enough;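 also: cells stimulated with the agonist NPW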
Numbers stand for hits; - = inactive; . = no result shown. Compounds with a hit are over-represented: about 3.8% of the library has one in this group of screens.

SMILES	OX1R antag-1	CHO parental Ca	OX1R antag-2	MPTP inh	GPR7 antag
Cc1ccccc1N1C(=O)NC(=O)/C(=C/c2ccc(N3CCOCC3)o2)C1=O	-	-	48	-	-
CCc1ccc(-n2c(O)c(C(C)=O)c(=O)[nH]c2=O)cc1 (tested in a mixture with another compound)	-	-	-	-	-
Cc1cc(C)c(C(=O)N2CCC3(CC2)OCCO3)c(C)c1	-	-	-	-	-
Nc1ccc2ccc3cccc[n+]3c2c1	-	37	-	-	-
O=C(c1ccco1)C12CN3CN(CN(C3)C1)C2	-	-	-	-	-
Cc1nc2ccccc2c(=O)n1-c1cc([N+](=O)[O-])cc([N+](=O)[O-])c1	-	-	74	-	-
O=C(C[N+]12CCC(CC1)C(OC(=O)c1ccccc1)C2)c1ccc([N+](=O)[O-])cc1 (stereo not given)	-	-	70	-	-
O=C(OCC(=O)c1ccc([N+](=O)[O-])cc1)/C(=C/c1ccc(Cl)cc1)NC(=O)c1ccccc1	-	-	-	-	-
CN(C)C(=S)SSC(=S)N(C)C	-	-	-	-	-
CC(C)CN1Cc2cc(-c3cccc(F)c3)ccc2-n2nncc2C1	.	.	.	-	.
C=CCn1c(O)c(/C(C)=N/N2CCN(C)CC2)c(=O)[nH]c1=O	-	-	-	-	-
Cc1cc2c(C(F)(F)F)cc(=O)oc2c2c1NCCC2	-	-	-	-	-
O=[N+]([O-])c1ccc(N2CCCNCC2)c2ncccc12	-	-	40	-	-
CCOc1ccc(-c2c(C)n(-c3ccc(OCC)cc3)c3[n+]2CCCCC3)cc1	-	40	-	-	46
CN(C)P(=O)(CCl)Nc1ccccc1 (stereo not given)	-	-	-	-	-
CN(c1ccc(O)cc1)c1ccc([N+](=O)[O-])c2nonc12	.	.	.	-	.
O=[N+]([O-])NC1=NCN(Cc2ccco2)CN1Cc1ccco1	-	-	-	-	-
COc1cc2c(cc1OC)-c1c(OC)c(OC)c(OC)c3ccnc(c13)C2=O	-	-	68	.	-
O=[N+]([O-])c1ccc(NCc2ccccc2)c2nonc12	108	94	-	.	34
COc1ccc(-n2c(O)c(C=Nc3c(C)n(C)n(-c4ccccc4)c3=O)c(=O)[nH]c2=O)cc1	-	-	-	-	-
O=[N+]([O-])c1ccc(N2CCOCC2)c2cccnc12	-	-	71	-	-
O=S(=O)(c1cccc(C(F)(F)F)c1)N1Cc2ccccc2-n2nncc2C1	.	.	.	-	.
Cc1ccccc1-n1c(O)c(/C=C2/C(c3ccccc3)=Nc3ccccc32)c(=O)[nH]c1=O	-	-	-	-	29
Cc1ccc(OC(F)F)c(N2C(=O)C3C4CCC(O4)C3C2=O)c1 (stereo not given)	-	-	-	-	.
C[C@]12CCC3C(CC[C@H]4C[C@@H](O)CC[C@]34C)C1C[C@@H](O)[C@@H]2O (stereo not given in full)	.	.	.	-	.
SMILES	OX1R antag-1	CHO parental Ca	OX1R antag-2	MPTP inh	GPR7 antag
CCCC(=O)NC(Oc1ccc(C(C)=O)cc1)C(Cl)(Cl)Cl (stereo not given)	-	-	-	-	-
COc1ccc(-c2cc(=NCC(=O)O)c3ccccc3o2)cc1	-	-	64	-	-
CC(Cc1ccccc1)NC(=O)CCCCC(=O)NC(C)Cc1ccccc1 (stereo not given)	-	-	-	-	-
CN1CCc2cc3c(c4c2C1Cc1ccccc1-4)OCO3 (stereo not given)	-	-	74	-	-
O=c1c2cc(Br)ccc2[nH]c(=S)n1-c1ccccc1	-	-	-	-	29
N=C(N)c1c(O)n(C2CCCCC2)c(=O)n(C2CCCCC2)c1=O	-	61	-	-	-
O=C(C[N+]12CCC(CC1)C(CO)C2)c1ccc([N+](=O)[O-])cc1 (stereo not given)	-	-	59	-	-
C=C1[C@H]2CC[C@H]3[C@]4(C)C[C@H](O[C@@H]5OC(CO)[C@@H](OSOOO)[C@H](OS(=O)(=O)O)[C@H]5OC(=O)CC(C)C)C[C@@H](C(=O)O)[C@H]4CC[C@]3(C2)[C@H]1O (stereo not given in full)	-	-	-	-	.
COc1cc(CC2(CCc3ccncc3)C(=O)NC(=O)NC2=O)cc(OC)c1OC	-	-	-	-	-
CN(CC1COc2ccccc2O1)c1nc(-c2cccnc2)nc2ccccc12 (stereo not given)	-	-	74	-	-
O=C(CSC1c2ccccc2-c2ccccc21)N/N=C/c1ccccc1O	-	-	60	-	-
COC(=O)C1=C(c2ccc(F)cc2OCc2ccccc2)C[C@@H]2CC[C@H]1N2C(=O)NCC1CC1	-	-	-	-	.
Cc1ccccc1-n1c(-c2ccoc2)nc2ccccc2c1=O	-	-	-	-	-
Cc1cccc(NP(=O)(Oc2ccccc2F)Oc2ccccc2F)c1C	-	47	-	-	-
O=C(c1cc2cc(Br)ccc2[nH]1)N1CCC2(CC1)OCCO2	-	-	-	-	-
Cn1cc2c([N+](=O)[O-])cc([N+](=O)[O-])cc2n1	.	.	.	.	-
Cc1ccsc1C(=O)C1CCCN(Cc2sc(N(C)C)nc2Cl)C1 (stereo not given)	-	-	-	-	-
CCc1c(C)nc(N)nc1N1N=C1SCC(N)=O	-	-	-	-	-
COC1C(OC(=O)c2ccc(C)[nH]2)C(O)C(Oc2ccc3c(O)c(NC(=O)c4ccc(O)c(CC=C(C)C)c4)c(=O)oc3c2Cl)OC1(C)C (stereo not given)	-	32	-	-	-
Cn1c[n+](C)cc1C(O)c1ccccc1 (stereo not given)	-	-	-	-	-
CCCC[n+]1cc(=N)o[n-]1	-	-	-	-	.
CCN(CC)P(=O)(c1n(CC)cc[n+]1CC)N(CC)CC	-	-	-	-	-
Nc1c(Br)cc([N+](=O)[O-])cc1[N+](=O)[O-]	-	-	36	-	.
CN(C)C(=O)Oc1ccc2nnc3ccnn3c2c1	-	-	36	-	-
O=C1NC(=O)N(c2ccc3c(c2)OCO3)C(=O)/C1=C\c1ccc(N2CCCCC2)o1	-	-	71	-	-
SMILES	OX1R antag-1	CHO parental Ca	OX1R antag-2	MPTP inh	GPR7 antag
CC(C)Sc1nnc([C@@H](N)Cc2c[nH]c3ccccc23)o1	-	-	40	-	-
Fc1c(F)c(F)c(N2CCNCC2)c(F)c1F	-	-	-	-	-
COc1cccc(N=Nc2c(O)[nH]c(=S)[nH]c2=O)c1	-	-	69	-	-
O=c1[nH]c(=S)[nH]c(O)c1N=Nc1cc2c(cc1[N+](=O)[O-])OCO2	-	-	-	-	-
CC1CCSP(=O)(Oc2ccccc2)O1 (stereo not given)	-	-	-	-	-
CCCCCOc1ccc(C)cc1CN(CCCl)CCCl	-	-	-	.	30
CC[N+](C)(CC)CCCCOc1ccc2c(c1)C(=O)c1cc(OCCCC[N+](C)(CC)CC)ccc1-2	-	-	71	-	-
CC(C(N)=O)N1CC(c2ccc(Cl)cc2)CC1=O (stereo not given)	-	-	-	-	-
O=c1cc(C(F)(F)F)c2cc3c4c(c2o1)CCCN4CCC3	92	73	-	-	-
